Experimental data from different studies.
Target: Phosphatidylinositol 4-phosphate 5-kinase type-1 gamma (PIP5K1C, Homo sapiens, UniProt O60331)

| Compound | observed | action | technique | tested at | quantity | result |
| --- | --- | --- | --- | --- | --- | --- |
| Cc1ccc(NC(=O)c2ccnc(C(F)(F)F)c2)cc1-c1cc(OCCO)nc(N2CCOCC2)c1 | binding |  |  | 1 µM | remaining binding | 98% |
| C1=C/COCc2cc(ccc2OCCN2CCCC2)Nc2nccc(n2)-c2cccc(c2)COC/1 | binding |  |  | 0.1 µM | remaining binding | 60% |
| COc1ccc2oc(-c3ccc4nc(N)oc4c3)c/c(=N\c3ccccc3NC(=O)CCN)c2c1 | binding |  |  | 1 µM | remaining binding | 102% |
| COc1ccc2[nH]c3c4[nH]c5ccc(OC)cc5c4c4c(c3c2c1)C(=O)NC4=O | binding |  |  | 1 µM | remaining binding | 81% |
| CC#CC(=O)N1CCC[C@H]1c1nc(-c2ccc(C(=O)Nc3ccccn3)cc2)c2c(N)nccn12 | enzyme activity | inhibitor |  | 1 µM | inhibition | 0% |
| CCCCC(=O)Nc1ccc(-c2ccc3ncn(CCC)c(=O)c3c2)cn1 | binding |  | competition with immobilised ligand | 0.5 µM | remaining binding | 96% |
| CO[C@@H]1[C@H](N(C)C(=O)c2ccccc2)C[C@H]2O[C@]1(C)n1c3ccccc3c3c4c(c5c6ccccc6n2c5c31)C(=O)NC4 | enzyme activity | inhibitor |  | 1 µM | inhibition | 11% |
| CC(C)S(=O)(=O)c1ccc2nccc(Nc3ccc4sc(C5CCCC5)nc4c3)c2c1 | enzyme activity | inhibitor |  | 1 µM | activity vs control | 105% |
